# Wee1 degr inh: human Wee1 degradation inhibition, primary screen; AID 1321; P30291; hit rate 1.2% among 220,000; HeLa Luc-Wee1K328M stability, luciferase luminescence; 100% = proteasome inhibitor MG132 effect; reporter increase, % at 5 µM;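 active = activation above the mean of all tested compounds plus 3 SD, set per screening run, cut at about 8.8% in these data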;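 also: cells exposed to compound for 20 h before luminescence read; 0% = DMSO alone and 100% = MG132 at 30 µM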
# Target sequence (P30291 whole entry K328M): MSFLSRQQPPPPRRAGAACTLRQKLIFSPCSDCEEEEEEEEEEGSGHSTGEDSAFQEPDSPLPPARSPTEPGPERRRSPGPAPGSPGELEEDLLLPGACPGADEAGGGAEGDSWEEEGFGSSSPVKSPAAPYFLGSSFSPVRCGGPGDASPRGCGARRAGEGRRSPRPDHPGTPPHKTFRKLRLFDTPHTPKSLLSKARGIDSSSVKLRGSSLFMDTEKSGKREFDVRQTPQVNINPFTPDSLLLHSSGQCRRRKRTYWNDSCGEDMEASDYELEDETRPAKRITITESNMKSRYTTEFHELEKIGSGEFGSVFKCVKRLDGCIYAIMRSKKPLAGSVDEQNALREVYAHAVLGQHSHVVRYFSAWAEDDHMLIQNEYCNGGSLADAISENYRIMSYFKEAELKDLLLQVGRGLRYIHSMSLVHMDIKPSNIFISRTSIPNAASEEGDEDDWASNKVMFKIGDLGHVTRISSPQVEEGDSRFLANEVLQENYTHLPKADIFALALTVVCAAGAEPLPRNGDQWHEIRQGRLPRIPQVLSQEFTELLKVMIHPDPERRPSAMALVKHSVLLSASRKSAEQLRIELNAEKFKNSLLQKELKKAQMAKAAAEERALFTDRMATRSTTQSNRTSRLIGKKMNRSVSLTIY
# Autophagy HCS: modulators of autophagy; MEF GFP-LC3 puncta imaging; test concentration mostly 10 µM; hit rate 0.98% among 190,000; AID 463193; calls only at 10 µM (by protocol);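 active = percentage of spot-positive cells more than 3 SD above its plate mean, without a fluorescence outlier flag or 80% toxicity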;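 also: spot-positive cell cutoff set from DMSO-treated cells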
# Ins promoter up: MIN6 insulin promoter up-regulation. MIN6 insulin promoter-GFP reporter, high-content imaging; active compounds read high. z-score at 5 µM. hit rate 0.3% among 190,000. AID 1625;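 active = z-score above 3 at 5 µM with at least 500 cells counted in the well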
# bCat nuc transl: alters nuclear translocation of beta-catenin in HeLa cells; immunofluorescence imaging; AID 1665; hit rate 0.3% among 190,000; nuclear translocation activity, % at 5 µM;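 active = nuclear translocation activity above 50% at 5 µM, with a well cell count of 50 or more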;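 also: per-cell ratio of nuclear to cytoplasmic median beta-catenin stain intensity; plate controls were DMSO negative control for no effect and GSK-3 inhibitor IX positive control for full effect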
#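 assay system = human HeLa cells, endogenous beta-catenin | times = compound treatment 24 h, 37°C, 5% CO2 | detection = Anti-beta-catenin immunofluorescence on PFA-fixed, Triton-permeabilized cells, DAPI nuclei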
# MT stabilizer: stabilizes microtubules in HeLa cells. HeLa tubulin immunostaining HCS, 24 h; share of cells brighter than vehicle mean+2SD. % tubulin-high responders, % at 10 µM. hit rate 0.83% among 200,000;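 active = plate Z-score above 3 for both tubulin-high and condensed-nucleus cell shares, with cell loss under 80%, at 10 µM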;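 also: anti alpha tubulin signal scored within the nucleus-defined area of each cell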
# The depositor's hits bear a star; i = inactive; ? = inconclusive; · = no result shown; + = active, no number. An excerpt weighted towards active compounds, which were near 2.9% of everything screened.
SMILES,Wee1 degr inh,Autophagy HCS,Ins promoter up,bCat nuc transl,MT stabilizer
CC(C)CCN1CCN(CCCn2cccn2)CC1CCO (stereo not given),2.3,i,-0.4,3.7,2.6
COCCn1c(SCC#N)nnc1-c1ccccc1O,-0.2,i,-0.56,-0.3,2.3
CCN1CCN(CCc2nc3cc([N+](=O)[O-])ccc3n2C)CC1,9.3*,·,0.18,-0.1,·
O=S(=O)(Nc1ccc2c(c1)OCO2)c1ccc(Br)s1,3.6,i,-0.16,-1.8,3.0
O=C(Nc1nncs1)c1ccc(S(=O)(=O)c2ccccc2)cc1,9.3*,i,0.95,·,4.0
CCOc1ccc2[nH]c(=O)c(CN(Cc3ccccc3OC)C(=O)c3ccccc3)cc2c1,-1.5,i,-0.82,-2.0,24.1*
CCN1CCN(CCCN(Cc2ccco2)C(=S)Nc2cccc(Cl)c2C)CC1,2.2,+,-0.43,-1.7,1.3
O=C(Cc1ccccc1)NCc1ccc(-n2cccc2)cc1,0.1,i,0.7,52.4*,4.4
O=C(NN1CCN(Cc2ccccc2Cl)CC1)c1ccc(Br)cc1,-1.0,i,0.16,2.2,2.8
COC(=O)c1cc(NS(=O)(=O)c2ccc(C)c3ccccc23)ccc1N1CCOCC1,9.0*,·,1.87,-0.6,·
CCOc1ccc(Nc2cc(=O)oc3ccccc23)cc1,0.7,i,-0.85,1.3,28.9*
CCOC(=O)C(C)Oc1cccc2c(=O)n(CC(=O)NCc3ccc(F)cc3)ccc12 (stereo not given),1.3,·,-0.37,106.2*,·
COc1ccccc1C(=O)NCC(=O)NNc1ncnc(N)c1[N+](=O)[O-],-3.6,i,0.81,-1.4,1.8
CCOc1c(Cl)cc(CNCC(C)C)cc1OC,0.6,i,·,·,1.8
Cc1ccc(C(=O)N/N=C\C=C\c2ccccc2[N+](=O)[O-])cn1,1.1,i,0.4,-3.6,1.4
CCOc1cc(C)c(Cl)cc1S(=O)(=O)NCc1ccc2c(c1)OCO2,3.5,i,-0.53,3.9,34.8*
O=C1CC(CCC(=O)NC2CC2)c2ccccc2N1 (stereo not given),9.0*,i,1.1,-1.4,3.1
Cc1ccc(NC(=O)CCl)cc1S(=O)(=O)N1CCCCCC1,-3.2,+,0.01,9.5,9.4
O=C(/C=C/c1c[nH]c2ccccc12)c1cccc2ccccc12,-0.7,i,0.14,0.0,14.6
Nc1ccccc1Nc1cc(-c2ccccc2)nn1-c1ccccc1,-1.3,i,0.96,-2.0,4.1
COc1ccc(OC)c(Nc2ncnc3c2cnn3-c2cccc(C)c2)c1,2.5,+,-0.25,1.4,34.7*
Fc1ccccc1Cc1noc(CN2CCC(OCc3cccnc3)CC2)n1,0.0,i,-0.87,0.4,2.2
COc1ccc(-c2cc(C(F)F)n3ncc(C(=O)Nc4ccc(C(=O)N5CCOCC5)cc4)c3n2)cc1,-0.3,+,-0.87,0.3,2.3
CCC1(CC)NC(=O)N(CC(=O)OCC(=O)Nc2ccc(F)c(F)c2F)C1=O,3.1,i,·,0.2,2.3
Cc1ccc(C(c2nnnn2C2CCCC2)N2CCc3ccccc32)cc1 (stereo not given),9.1*,i,-0.11,-0.3,4.1
SMILES,Wee1 degr inh,Autophagy HCS,Ins promoter up,bCat nuc transl,MT stabilizer
O=S(=O)(NCc1ccc(Cl)cc1)c1cnc[nH]1,1.4,+,1,-0.4,3.6
Cc1ccc(C)c(NC(=O)c2cccc(Oc3ccc([N+](=O)[O-])cc3Cl)c2)c1,4.3,i,-0.38,62.3*,8.1
O=C(O)c1ccc(S(=O)(=O)c2ccc3c(c2)C(=O)N(NC(=O)c2cccnc2)C3=O)cc1,4.0,·,0,-0.1,·
CC(CN(C)Cc1ccccc1)OC(=O)c1ccccc1F (stereo not given),-0.1,i,-0.41,-1.7,2.7
COc1ccccc1NCCC(=O)OCC(=O)NC1CCCCCC1,1.0,i,-0.2,-2.0,3.7
O=C(Nc1nc2ccc(C(=O)N3CCCCC3)cc2s1)C1CCCCC1,2.5,i,0.31,0.6,15.7*
Cc1nc(NC(=O)c2ccc(F)cc2)sc1C(=O)Nc1ccc2c(c1)CCC2,-0.3,i,·,·,1.4
COc1ccc(OC)c(N(CC(=O)Nc2cccnc2)S(C)(=O)=O)c1,9.6*,i,·,-11.4,2.6
Cc1cccc(OCC(O)Cn2c(=N)n(CCN3CCCCC3)c3ccccc32)c1 (stereo not given),-1.4,+,-1.24,-0.7,9.3
Cc1cc(NC(=S)N(CCCN2CCN(C)CC2)Cc2ccco2)ccc1Cl,0.4,+,2.17,-1.7,4.0
O=C1OCC2=C1C(c1ccc(F)cc1)CC(=O)N2c1ccc(F)cc1 (stereo not given),-0.6,i,-0.08,3.0,2.3
COc1ccc(N(CCN2C(=O)c3ccccc3C2=O)C(=O)c2cccc([N+](=O)[O-])c2)cc1,-2.1,i,3.09*,0.1,2.6
Cc1noc(C)c1COc1cccc(C(=O)Oc2ccc3c(c2)OCO3)c1,-2.1,i,-0.01,-0.7,2.1
COCCn1c(SCC#N)nnc1-c1ccc([N+](=O)[O-])cc1,2.1,i,0.32,-0.8,1.7
CC1CC2=C(C(=O)O1)C(c1ccccc1)Nc1ccccc1N2 (stereo not given),5.0,i,-0.07,-1.5,1.9
C=CCn1c(C)cc(C2=NNC(=NCc3ccccc3)SC2)c1C,-0.3,i,0.15,36.7,15.4*
O=C1CCCN1CCCNc1ncnc2c1[nH]c1ccc(Cl)cc12,-2.3,i,-0.88,-0.2,2.9
Cc1c(Cl)c(C(F)(F)F)nn1CC(=O)N1CCSCC1,-0.3,i,0.58,-0.9,4.1
Cc1ccc(-n2c(C)cc(C(=O)OCC(=O)N(CC(C)C)C3CCS(=O)(=O)C3)c2C)cc1 (stereo not given),15.9*,i,-1.5,-1.3,2.5
O=C(Cn1cnc2c(nnn2Cc2ccccc2F)c1=O)NCC1CCCO1 (stereo not given),-0.6,+,0.33,4.3,3.5
COc1ccc(-c2cc(C(F)F)n3ncc(C(=O)N4CCc5ccccc54)c3n2)cc1,2.0,i,-1.33,6.2,25.6*
CCN(CC)C(=O)CNc1ccc(C(F)(F)F)cc1[N+](=O)[O-],2.5,i,-0.62,-2.0,5.0
Cc1c(Cl)cccc1N1CC(C(=O)Nc2nccs2)CC1=O (stereo not given),2.9,i,0.14,-2.2,3.0
Cc1cc(N2CCCC2)ccc1/C=C1\NC(=S)N(C)C1=O,0.0,+,·,-3.2,5.6
CC[n+]1c(/C=C2\Sc3ccccc3N2C)ccc2cccc(C)c21,-3.8,?,?,5.0,67.3
O=C(c1ccco1)N1CCN(c2ccc([N+](=O)[O-])c(N3CCOCC3)c2)CC1,7.5,i,-1.04,0.2,4.4
CC1=NN(C(=O)Cn2nc([N+](=O)[O-])c(Br)c2C)C(O)(C(F)(F)F)C1 (stereo not given),2.0,i,-0.11,-1.6,2.0

# Assay outcomes (PubChem)
